24 compounds from ChEMBL document CHEMBL6177989, “Development of Diaryl Hydrazones for Alleviation of Mitochondrial Oxidative Stress in Preeclampsia” (2025) can be followed below.

Assay [1] in a line: Antioxidant activity assessed as trolox equivalent of DPPH radical scavenging activity […] measured every 15 mins for 60 mins by absorbance based assay. The class given is functional. In a few lines: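 DPPH radical scavenging by absorbance at 25 °C, compounds at 200 μM antioxidant concentration. Percent scavenging from control vs sample absorbance; 60 min value divided by 60 min Trolox value to give Trolox equivalents. Mean ± SD, four independent repeats.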
For orientation: DPPH is a stable violet radical that fades when it is reduced.

Assay [2] can be described thus: Antioxidant activity assessed as trolox equivalent of ABTS radical scavenging activity at […] measured up to 12 mins by absorbance based analysis. The assay is classed as functional. In a few lines: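 ABTS radical generated 12–24 h before assay; compounds tested at 500 μM final antioxidant concentration; absorbance read on plate reader at 25 °C. Percent scavenging standardized to Trolox scavenging to give Trolox equivalents; mean ± SD of three independent repeats.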

The nature of assay [3]: Antioxidant activity assessed as trolox equivalent of ORAC radical scavenging activity […] measured every 2 mins for 60 mins by UV-Vis / fluorescence plate reader based analysis. The class given is functional. In a few lines:
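ORAC: fluorescein with AAPH, fluorescence read 30 times; net AUC relative to AAPH control and no-AAPH maximum. Compounds at 80 μM; Trolox calibration (3.125–100 μM) of percent scavenging vs ln concentration gives Trolox equivalent concentration. 25 °C; mean ± SD, three independent repeats.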

Assay [4] relates to HTR-8/SVneo. Put plainly: Antioxidant activity in H2O2 induced human HTR-8/SVneo cells assessed as reduction in sFLT-1 protein expression at 0.1 to 50 uM preincubated for 30 mins followed by H2O2 addition and measured after 20 hrs by ELISA method. The following applies: dose 0.1-50 µM, time 20.5 hrs. The assay is classed as functional, cell-based. The method, boiled down:
(§1)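 HTR-8/SVneo cells in RPMI with 5% FBS, 37 °C, 5% CO2, pretreated 30 min with 0.1–50 μM compound, then 100 μM H2O2 for 20 h with compound present throughout. Supernatant sFLT-1 measured by human VEGFR1 ELISA; MitoTEMPO as reference antioxidant; 5 repeat experiments.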
For orientation: An ELISA detects its analyte on a solid surface through an enzyme-linked reagent.

A short description of assay [5]: Antioxidant activity in H2O2 induced human HTR-8/SVneo cells assessed as reduction in sFLT-1 protein expression at 0.1 to 50 uM preincubated for 30 mins followed by H2O2 addition and measured after 20 hrs by ELISA method relative to MitoTEMPO. The class given is functional. On the set-up: scale not given: the % may be the effect or the level left. Particulars: dose 0.1-50 µM, time 20.5 hrs. The method, boiled down:
as §1

The nature of assay [6]: Antioxidant activity in H2O2 induced human HTR-8/SVneo cells assessed as reduction in mitochondrial derived ROS production at 50 uM preincubated for 30 mins followed by H2O2 addition and measured after 20 hrs by MitoSOX red staining based immunofluorescence analysis relative to control. The assay is classed as functional. Particulars: time 20.5 hrs. Also noted: scale not given: the % may be the effect or the level left. The method, boiled down:
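HTR8 cells pretreated 30 min with 50 μM compound, then 100 μM H2O2 for 20 h. Mitochondrial superoxide imaged with MitoSOX Red by fluorescence microscopy at 20×; OD per cell surface area over 3 high-power fields per sample, n = 4 per group; median [IQR], Mann–Whitney U test.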

Active and inactive are the calls of the source. The rule behind the calls is not given here.

As for `CN(C)c1ccc(/C=N/Nc2cccc(C(F)(F)F)c2)cc1`, the result in assay [1], in assay [2], in assay [3] and in assay [4] was Active. Besides, the Activity in assay [5] is listed as 10%; in assay [6], 50%.

`C/C(=N\Nc1ccccc1)c1ccc(Cl)cc1`: the result in assay [1], in assay [2] and in assay [3] was Active.

On to `COc1ccc(/C=N/Nc2ccc(C(F)(F)F)cc2)c(O)c1`, for which the outcome in assay [1], in assay [2], in assay [3] and in assay [4] was Active.

Take `FC(F)(F)c1ccccc1N/N=C/c1c2ccccc2cc2ccccc12`: the outcome in assay [1] and in assay [2] was Active. Also, the Activity result in assay [3] was “Weak_effect”.

For `O=[N+]([O-])c1cccc(N/N=C/c2ccc3ccccc3c2)c1`, the outcome in assay [1] and in assay [2] was Active. Besides, the Activity entry in assay [3] was “Weak_effect”.

For the compound `COc1ccc(N/N=C/c2ccc(/C=N/Nc3ccc(OC)cc3)cc2)cc1`, the result in assay [1], in assay [2] and in assay [3] was Active.

For the compound `CN(C)c1ccc(/C=N/Nc2ccccc2C(F)(F)F)cc1`, the result in assay [1], in assay [2], in assay [3] and in assay [4] was Active.

`C/C(=N\Nc1cc(C)ccc1C)c1ccc([N+](=O)[O-])cc1`: the Activity result in assay [1] and in assay [2] was “Weak_effect” each time. Besides, the result in assay [3] was Active.

For the compound `C/C(=N\Nc1ccccc1)c1ccc(C)cc1`, the outcome in assay [1], in assay [2] and in assay [3] was Active.

For `O=[N+]([O-])c1ccc(/C=N/Nc2cccc(C(F)(F)F)c2)cc1`, the result in assay [1], in assay [2], in assay [3] and in assay [4] was Active.

For `Fc1c(F)c(F)c(/C=N/Nc2ccc(C(F)(F)F)cc2)c(F)c1F`, the result in assay [1], in assay [2], in assay [3] and in assay [4] was Active.

On to `Clc1ccc(N/N=C/c2ccc3ccccc3c2)cc1`, for which the result in assay [1] and in assay [2] was Active.

For the compound `Cc1ccc(C)c(N/N=C/c2ccc3ccccc3c2)c1`, the outcome in assay [1], in assay [2] and in assay [3] was Active.

Take `C(=N\Nc1ccccc1)/c1ccc2ccccc2c1`: the outcome in assay [1], in assay [2] and in assay [3] was Active.

Turning to `FC(F)(F)c1cccc(N/N=C/c2ccc(/C=N/Nc3cccc(C(F)(F)F)c3)cc2)c1`, the result in assay [1], in assay [2], in assay [3] and in assay [4] was Active.

Consider `COc1ccc(/C(C)=N/Nc2ccccc2)c(O)c1`, for which the result in assay [1], in assay [2] and in assay [3] was Active.

As to `COc1ccc(N/N=C(\C)c2cc3ccc(OC)cc3oc2=O)cc1`, the outcome in assay [1], in assay [2] and in assay [3] was Active.

As for `COc1ccc(N/N=C/c2ccc3ccccc3c2)cc1`, the outcome in assay [1], in assay [2] and in assay [3] was Active.

In the case of `COc1ccc(N/N=C(\C)c2ccc([N+](=O)[O-])cc2)cc1`, the Activity entry in assay [1] and in assay [2] was “Weak_effect” in each case. In addition, the result in assay [3] was Active.

In the case of `COc1ccc(N/N=C/c2ccc([N+](=O)[O-])cc2)cc1`, in assay [3], the result was Active.

Consider `CN(C)c1ccc(/C=N/Nc2ccc(C(F)(F)F)cc2)cc1`, for which the outcome in assay [1], in assay [2], in assay [3] and in assay [4] was Active.

For the compound `COc1ccc(/C=N/Nc2cccc(C(F)(F)F)c2)cc1OC`, the outcome in assay [1], in assay [2], in assay [3] and in assay [4] was Active. Moreover, the Activity in assay [5] turned out to be 10%.

`C/C(=N\Nc1cc(C)ccc1C)c1cccc([N+](=O)[O-])c1`: the Activity result in assay [1] and in assay [2] was “Weak_effect” each time. The result in assay [3] was Active.

For the compound `C(=N\Nc1ccccc1)/c1c[nH]c2ccccc12`, the outcome in assay [1], in assay [2] and in assay [3] was Active.
